Calls of active or inactive are those of the source. The calls are words filed in the database; no cut-off is given here.
Legend:
Canis familiaris [1] = experiment: Inhibition of histamine stimulated gastric acid secretion in adult mongrel dogs at dose 0.1 mg/kg given intravenously; assay type: functional; details: Canis lupus familiaris, Stomach, route intravenous
Procedure, shortened: (§1)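 Dogs with Heidenhain pouches, 12–18 kg, fasted 18 h. Compound given iv in 3 mL or by gavage in 5 mL of 0.4% methylcellulose/saline, 1 h after infusion start. 30-min collections titrated. Summed 3-h AO against the same dog's control AO gives % inhibition. Usually one dog per compound.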

Canis familiaris [2] = experiment: Inhibition of histamine stimulated gastric acid secretion in adult mongrel dogs at dose 2 mg/kg given intravenously; assay type: functional; details: Canis lupus familiaris, Stomach, route intravenous; procedure, shortened: as §1
Canis familiaris [3] = experiment: Inhibition of histamine stimulated gastric acid secretion in adult mongrel dogs at dose 2 mg/kg given orally; assay type: functional; details: Canis lupus familiaris, Stomach, route oral; procedure, shortened: as §1
Canis familiaris [4] = experiment: Inhibition of histamine stimulated gastric acid secretion in mongrel dogs following 4 mg/kg p.o. administration.; assay type: functional; details: Canis lupus familiaris, Stomach, route oral; procedure, shortened: as §1
Canis familiaris [5] = experiment: Inhibition of histamine stimulated gastric acid secretion in adult mongrel dogs at dose 5 mg/kg given intravenously; assay type: functional; details: Canis lupus familiaris, Stomach, route intravenous; procedure, shortened: as §1
Canis familiaris [6] = experiment: Inhibition of histamine stimulated gastric acid secretion in adult mongrel dogs at dose 8 mg/kg given orally; assay type: functional; details: Canis lupus familiaris, Stomach, route oral; procedure, shortened: as §1
Rattus norvegicus [7] = organism: Rattus norvegicus; experiment: Oral gastric cytoprotective activity in the rat against ethanol-induced lesions; assay type: functional; details: Stomach
Procedure, shortened: (§2)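 Rats fasted and water-deprived for 20 h. Compound given orally, 1–30 mg/kg in 0.4% methylcellulose/saline, 30 min before 1 mL absolute ethanol po. Killed 1 h after ethanol. Linear hemorrhagic lesion lengths totalled per stomach, expressed as group mean. ED50 by linear regression.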

Rattus norvegicus [8] = experiment: Gastric antisecretory activity in the pylorus-ligated rat and the reduction in acid output was measured after 4 hr by intraperitoneal (ip) administration of 40 mg/kg dose.; assay type: functional
Procedure, shortened: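 Male Charles River CD rats, 150–200 g, fasted 24 h. Pylorus ligated under Brevital anesthesia. 40 mg/kg given ip in 2.5% Tween 80 at ligation. Stomach contents collected at 4 h and titrated with 0.1 N NaOH to pH 7.0. % inhibition from mean AO, 6 treated vs 8 control rats. Student's t test.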

Canis familiaris [9] = experiment: Inhibition of histamine stimulated gastric acid secretion in adult mongrel dogs at dose 1 mg/kg given intravenously; assay type: functional; details: Canis lupus familiaris, Stomach, route intravenous; procedure, shortened: as §1
Canis familiaris [10] = experiment: Inhibition of histamine stimulated gastric acid secretion in adult mongrel dogs at dose 4 mg/kg given orally; assay type: functional; details: Canis lupus familiaris, Stomach, route oral; procedure, shortened: as §1
Rattus norvegicus [11] = organism: Rattus norvegicus; experiment: Oral gastric cytoprotective activity in the rat against ethanol-induced lesions was evaluated; details: Stomach
Rattus norvegicus [12] = organism: Rattus norvegicus; experiment: Oral gastric cytoprotective activity in the rat against ethanol-induced lesions was evaluated; NA=Inactive.; assay type: functional, organism-based; details: Stomach; procedure, shortened: as §2

| SMILES | inhibition in vivo at 0.1 mg/kg (Canis familiaris [1]) | inhibition in vivo at 2 mg/kg (Canis familiaris [2]) | inhibition in vivo at 2 mg/kg (Canis familiaris [3]) | inhibition in vivo at 4 mg/kg (Canis familiaris [4]) | inhibition in vivo at 5 mg/kg (Canis familiaris [5]) | inhibition in vivo at 8 mg/kg (Canis familiaris [6]) | ED50 (Rattus norvegicus [7]) | inhibition in vivo at 40 mg/kg (Rattus norvegicus [8]) | inhibition in vivo at 1 mg/kg (Canis familiaris [9]) | inhibition in vivo at 4 mg/kg (Canis familiaris [10]) | ED50 (Rattus norvegicus [11]) | ED50 (Rattus norvegicus [12]) |
| --- | --- | --- | --- | --- | --- | --- | --- | --- | --- | --- | --- | --- |
| Cc1nc2c(OCc3ccc(Cl)cc3)cccn2c1CC#N | 29% | 58% | 30% | 56% | 95% | 70% | 6.6 mg/kg | 90% |  |  |  |  |
| Cc1nc2c(OCc3cccs3)cccn2c1CC#N | 26% |  |  |  | 99% | 75% | 7 mg/kg | 96% | 90% | 17% |  |  |
| [C-]#[N+]Cc1c(C)nc2c(OCc3ccccc3)cccn12 | 37% | 94% |  | 8% |  | 94% |  | 96% |  |  | 2.2 mg/kg |  |
| Cc1nc2c(OCc3ccccc3)cccn2c1CC(=O)N(C)C |  |  |  |  |  |  |  | 37% | 16% |  |  |  |
| Cc1nc2c(OCc3ccccc3)cccn2c1C(=O)O |  |  |  |  | 4% |  |  | 0% |  |  |  | inactive |
| Cc1nc2c(OCc3ccccc3)cccn2c1CO |  | 80% |  | 20% | 80% | 20% | 16 mg/kg | 99% | 57% |  |  |  |
| Cc1nc2c(CSc3ccccc3)cccn2c1C |  |  |  |  |  |  |  | 29% | 31% |  | 6.4 mg/kg |  |
| Cc1nc2cccc(CCc3ccccc3)n2c1CC#N |  |  |  |  |  | 9% | 7.2 mg/kg | 20% | 71% |  |  |  |
| Cc1nc2c(OCc3ccccc3)cccn2c1CC(=N)S |  | 21% |  | 34% | 62% | 60% | 7 mg/kg | 67% |  |  |  |  |
| Cc1nc2c(OCCc3ccccc3)cccn2c1CC#N |  |  | 0% | 47% | 95% | 89% | 6 mg/kg | 70% |  |  |  |  |
| Cc1nc2c(OCc3ccccc3)cccn2c1C |  |  |  | 0% |  | 26% | 10 mg/kg | 99% | 90% |  |  |  |
| Cc1nc2c(OCc3ccccc3)cccn2c1C#N |  |  |  |  | 4% |  |  | 25% |  |  |  | inactive |
| N#CCc1cnc2c(OCc3ccccc3)cccn12 |  | 96% | 6% |  |  | 46% | 1 mg/kg | 99% | 52% |  |  |  |
| CCc1nc2c(OCc3ccccc3)cccn2c1CC#N | 16% | 95% |  | 54% |  | 93% | 4 mg/kg | 91% |  |  |  |  |
| Cc1nc2c(CCc3ccccc3)cccn2c1CC#N | 74% | 92% |  |  | 96% | 83% | 7 mg/kg | 99% |  | 3% |  |  |
| Cc1nc2c(OCc3ccc(C(F)(F)F)cc3)cccn2c1CC#N |  | 44% |  | 27% | 59% | 25% | 3 mg/kg | 26% |  |  |  |  |
